ChEMBL document CHEMBL1158555, “Structure-activity relationships of bioisosteric replacement of the carboxylic acid in novel androgen receptor pure antagonists” (Bioorg Med Chem, 2010)
Active and inactive are the calls of the source. The rule behind the calls is not given here.

Key:
Androgen receptor = molecular target: T1, Androgen receptor (Homo sapiens, UniProt P10275); test: Displacement of [3H]mibolerone from human AR expressed in CHO-K1 cells after 2 hrs by scintillation counting; format: cell-based
T1 sequence (P10275 whole entry): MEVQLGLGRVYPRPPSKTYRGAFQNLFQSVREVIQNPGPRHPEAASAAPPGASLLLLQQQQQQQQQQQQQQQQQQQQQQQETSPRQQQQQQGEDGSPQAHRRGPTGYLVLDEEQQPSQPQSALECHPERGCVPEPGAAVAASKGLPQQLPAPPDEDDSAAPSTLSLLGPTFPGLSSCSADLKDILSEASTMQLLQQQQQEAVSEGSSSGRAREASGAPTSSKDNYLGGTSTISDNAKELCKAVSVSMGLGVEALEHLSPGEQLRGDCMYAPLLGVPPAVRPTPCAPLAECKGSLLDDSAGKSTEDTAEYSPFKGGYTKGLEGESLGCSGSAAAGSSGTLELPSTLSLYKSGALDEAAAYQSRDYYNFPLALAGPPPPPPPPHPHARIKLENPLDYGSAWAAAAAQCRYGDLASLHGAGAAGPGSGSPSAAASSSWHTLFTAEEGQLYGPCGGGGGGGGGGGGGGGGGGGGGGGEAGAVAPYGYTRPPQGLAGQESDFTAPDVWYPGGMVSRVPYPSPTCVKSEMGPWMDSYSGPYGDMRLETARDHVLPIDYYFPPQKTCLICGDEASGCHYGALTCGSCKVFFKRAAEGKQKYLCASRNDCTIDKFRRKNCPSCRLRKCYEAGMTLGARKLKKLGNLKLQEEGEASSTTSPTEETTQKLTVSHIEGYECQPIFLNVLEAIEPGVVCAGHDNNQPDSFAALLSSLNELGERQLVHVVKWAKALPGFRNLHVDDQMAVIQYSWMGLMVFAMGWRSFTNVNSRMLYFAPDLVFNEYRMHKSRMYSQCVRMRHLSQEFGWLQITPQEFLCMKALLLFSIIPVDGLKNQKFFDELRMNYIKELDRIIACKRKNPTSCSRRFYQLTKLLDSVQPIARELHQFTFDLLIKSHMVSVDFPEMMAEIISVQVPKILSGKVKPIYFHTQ

[1] = molecular target: T2, Androgen receptor (Homo sapiens) (UniProt P10275); settings: HeLa
T2 sequence (whole entry): T1 sequence (P10275 whole entry)

[2] = molecular target: T2, Androgen receptor (Homo sapiens); settings: HeLa; remark: listed apart in the source
[3] = molecular target: T2, Androgen receptor (Homo sapiens); test: Agonist activity at AR in human LNCAP cells assessed as effect on cell proliferation after 6 days; format: functional, cell-based
Procedure, shortened: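 LNCaP cells were pre-starved and plated in phenol red-free RPMI 1640 with 5% DCC-FBS. After overnight attachment, test compound was added without R1881 for 6 days. Proliferation was read by MTS (CellTiter 96 AQueous One). Agonism was scored +/− from the growth dose-response curve.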

Mus musculus = organism: Mus musculus; test: Antiandrogenic activity in castrated mouse assessed as reduction in testosterone-induced wet weight gain of seminal vesicle; format: functional
LNCaP = test: Antitumor activity against human LNCAP cells xenografted in po dosed SCID mouse assessed as inhibition of tumor growth administered once daily in seven cycles of 5 days on and 2 days off schedule; format: functional, organism-based
Procedure, shortened: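 LNCaP cells (2×10^6) were injected subcutaneously into 6-week-old male SCID mice. At tumour size 90–400 mm³, mice were randomised and dosed orally in 5% gum arabic at 10 mL/kg body weight. Dosing ran as seven cycles of 5 days on, 2 days off, with n = 6 per group.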

[4] = Metabolic stability in human liver microsomes assessed as compound remaining at […] after 15 mins by LC-MS/MS analysis; format: ADME, Microsome; settings: read-out: Stability

CC1(C)C(=O)N(c2ccc(C#N)c(C(F)(F)F)c2)C(=S)N1CCCC(N)=O
IC50 (Androgen receptor): 480 nM | EC5 [1]: 3.6 µM | EC5 [2]: > 10 µM | Activity [3]: inactive

CC1(C)C(=O)N(c2ccc(C#N)c(C(F)(F)F)c2)C(=S)N1CCCCS(N)(=O)=O
IC50 (Androgen receptor): > 1000 nM | EC5 [1]: > 10 µM | EC5 [2]: > 10 µM | Activity [3]: inactive

CN1C(=S)N(c2ccc(C#N)c(C(F)(F)F)c2)C(=O)C1(C)C
IC50 (Androgen receptor): 15 nM | EC5 [1]: < 0.001 µM | EC5 [2]: 8e-05 µM | Activity [3]: Active

CC1(C)C(=O)N(c2ccc(C#N)c(C(F)(F)F)c2)C(=S)N1CCCNC(N)=O
IC50 (Androgen receptor): 800 nM | EC5 [1]: 0.65 µM | EC5 [2]: 0.35 µM | Activity [3]: inactive

CNS(=O)(=O)CCCN1C(=S)N(c2ccc(C#N)c(C(F)(F)F)c2)C(=O)C1(C)C
IC50 (Androgen receptor): 170 nM | EC5 [1]: > 10 µM | EC5 [2]: 1.4 µM | Activity [3]: inactive

CC1(C)C(=O)N(c2ccc(C#N)c(Cl)c2)C(=S)N1CCCS(N)(=O)=O
ED50 (Mus musculus): 10 mg/kg | inhibition (LNCaP): Dose-dependent effect | IC50 (Androgen receptor): 440 nM | remaining [4]: 100% | Activity [3]: inactive

CC1(C)C(=O)N(c2ccc(C#N)c(C(F)(F)F)c2)C(=S)N1CCCS(=O)(=O)O
IC50 (Androgen receptor): > 1000 nM | EC5 [1]: > 10 µM | Activity [3]: Active

CC1(C)C(=O)N(c2ccc(C#N)c(C(F)(F)F)c2)C(=S)N1CCCc1nnn[nH]1
IC50 (Androgen receptor): > 1000 nM | EC5 [1]: > 10 µM | Activity [3]: inactive

CC1(C)C(=O)N(c2ccc(C#N)c(C(F)(F)F)c2)C(=S)N1CCCNS(N)(=O)=O
IC50 (Androgen receptor): > 1000 nM | EC5 [1]: > 10 µM | EC5 [2]: > 10 µM | Activity [3]: inactive

Cc1c(N2C(=O)C(C)(C)N(CCCS(N)(=O)=O)C2=S)ccc(C#N)c1C(F)(F)F
IC50 (Androgen receptor): 260 nM | remaining [4]: 89% | EC5 [2]: 2 µM | Activity [3]: Active

Cc1cc(C#N)c(C(F)(F)F)cc1N1C(=O)C(C)(C)N(CCCS(N)(=O)=O)C1=S
IC50 (Androgen receptor): > 5000 nM | remaining [4]: 91% | EC5 [2]: > 10 µM

CC1(C)C(=O)N(c2ccc(C#N)c(C(F)(F)F)c2)C(=S)N1CCCC(=O)O
IC50 (Androgen receptor): 3900 nM | remaining [4]: 97% | EC5 [1]: > 10 µM | EC5 [2]: > 10 µM | Activity [3]: inactive

Cc1cc(N2C(=O)C(C)(C)N(CCCS(N)(=O)=O)C2=S)ccc1C#N
IC50 (Androgen receptor): > 1000 nM | remaining [4]: 94% | EC5 [2]: > 10 µM | Activity [3]: inactive

CC1(C)C(=O)N(c2ccc(C#N)c(C(F)(F)F)c2)C(=S)N1CCCS(N)(=O)=O
IC50 (Androgen receptor): 400 nM | remaining [4]: 95% | EC5 [1]: > 10 µM | EC5 [2]: > 10 µM | Activity [3]: inactive

COc1cc(N2C(=O)C(C)(C)N(CCCS(N)(=O)=O)C2=S)ccc1C#N
IC50 (Androgen receptor): 1900 nM | remaining [4]: 100% | EC5 [2]: > 10 µM | Activity [3]: Active

CN(C)S(=O)(=O)CCCN1C(=S)N(c2ccc(C#N)c(C(F)(F)F)c2)C(=O)C1(C)C
IC50 (Androgen receptor): 80 nM | EC5 [1]: 0.11 µM | Activity [3]: Active

CC1(C)C(=O)N(c2ccc(C#N)cc2)C(=S)N1CCCS(N)(=O)=O
IC50 (Androgen receptor): > 5000 nM | remaining [4]: 92% | EC5 [2]: > 10 µM

CC1(C)C(=O)N(c2ccc(C#N)c(C(F)(F)F)c2)C(=S)N1CCS(N)(=O)=O
IC50 (Androgen receptor): 770 nM | EC5 [1]: > 10 µM | EC5 [2]: 7.2 µM | Activity [3]: inactive
